# Peptide text beside a SMILES is read from it.
# Experiments:
# Proteus mirabilis = assay: Compound tested for the antimicrobial activity against Proteus mirabilis; format: functional
# Method in brief: (§1)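 Microbroth dilution in Tryptic Soy Broth; inoculum 5×10^5 CFU/mL; plates incubated at 37 °C for 18-20 h; value reported as minimal inhibitory concentration (µg/mL).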
# Pseudomonas aeruginosa [1] = assay: Compound tested for the antimicrobial activity against Pseudomonas aeruginosa strain 6; format: functional; method in brief: as §1
# Pseudomonas aeruginosa [2] = assay: Compound tested for the antimicrobial activity against Pseudomonas aeruginosa strain ATCC 25916; format: functional; method in brief: as §1
# Staphylococcus aureus [3] = assay: Compound tested for the activity against Staphylococcus aureus strain 4; format: functional; method in brief: as §1
# Enterobacter cloacae [4] = assay: Compound tested for the antimicrobial activity against Enterobacter cloacae; format: functional; method in brief: as §1
# Pseudomonas aeruginosa [5] = assay: Compound tested for the antimicrobial activity against Pseudomonas aeruginosa strain 3; format: functional; method in brief: as §1
# Klebsiella pneumoniae = assay: Compound tested for the antimicrobial activity against Klebsiella pneumoniae; format: functional
# Method in brief: (§2)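 MIC by microbroth dilution in Tryptic Soy Broth; inoculum 5×10^5 CFU/mL; plates incubated 18-20 h at 37 °C; assay pH approximately 7.4.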
# Pseudomonas aeruginosa [6] = assay: Compound tested for the antimicrobial activity against Pseudomonas aeruginosa strain 7; format: functional; method in brief: as §1
# Staphylococcus aureus [7] = assay: Compound tested for the activity against Staphylococcus aureus strain 11; format: functional; method in brief: as §1
# Staphylococcus aureus [8] = assay: Compound tested for the activity against Staphylococcus aureus strain 1; format: functional; method in brief: as §1
# Escherichia coli = assay: Compound tested for in vitro susceptibility against ATCC strain 25922 of Escherichia coli; format: functional; settings: ATCC25922; method in brief: as §1
# Staphylococcus aureus [9] = assay: Compound tested for the activity against Staphylococcus aureus strain 7; format: functional; method in brief: as §1
# Pseudomonas aeruginosa [10] = assay: Compound tested for the antimicrobial activity against Pseudomonas aeruginosa strain 2; format: functional; method in brief: as §1
# Enterobacter cloacae [11] = assay: Compound tested for the antimicrobial activity against Enterobacter cloacae ROS; format: functional; method in brief: as §2
# [12] = Hemolytic activity towards human erythrocytes is evaluated for magainin 2 at peptide concentration of 25 ug/mL; format: functional
# Method in brief: (§3)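 Washed human erythrocytes from healthy volunteers (3 mL packed cells, PBS pH 7.4 washes, diluted to 20 mL) exposed to peptide in PBS at 25-200 µg/mL, 30 min at 37 °C; supernatant absorbance at 576 nm after centrifugation; 0.1% Triton X-100 taken as 100% hemolysis; duplicates.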
# Pseudomonas aeruginosa [13] = assay: Compound tested for the antimicrobial activity against Pseudomonas aeruginosa strain 10; format: functional; method in brief: as §1
# Shigella flexneri = assay: Compound tested for the antimicrobial activity against Shigella flexneri; format: functional; method in brief: as §2
# Staphylococcus aureus [14] = assay: Compound tested for the activity against Staphylococcus aureus strain 3; format: functional; method in brief: as §1
# [15] = test system: Acinetobacter calcoaceticus subsp. anitratus; assay: Compound tested for the antimicrobial activity against Acinetobacter anitratus; format: functional, aeinetobacter anitrotap; method in brief: as §2
# Staphylococcus aureus [16] = assay: Compound tested for the activity against Staphylococcus aureus strain 5; format: functional; method in brief: as §1
# [17] = test system: Salmonella enterica subsp. enterica serovar Anatum; assay: Compound tested for the antimicrobial activity against S. a natum; format: functional, salmoneila onotum; method in brief: as §1
# Staphylococcus aureus [18] = assay: Compound tested for the activity against Staphylococcus aureus strain 2; format: functional; method in brief: as §1
# [19] = Hemolytic activity towards human erythrocytes is evaluated for magainin 2 at peptide concentration of 200 µg/mL; format: functional; method in brief: as §3
# Pseudomonas aeruginosa [20] = assay: Compound tested for the antimicrobial activity against Pseudomonas aeruginosa strain 1; format: functional; method in brief: as §1
# Pseudomonas aeruginosa [21] = assay: Compound tested for in vitro susceptibility against ATCC strain 27853 of Pseudomonas aeruginosa; format: functional; settings: ATCC 27853; method in brief: as §1
# Staphylococcus aureus [22] = assay: Compound tested for the activity against Staphylococcus aureus strain 10; format: functional; method in brief: as §1
# [23] = Hemolytic activity towards human erythrocytes is evaluated for magainin 2 at peptide concentration of 50 µg/mL; format: functional; method in brief: as §3
# Pseudomonas aeruginosa [24] = assay: Compound tested for the antimicrobial activity against Pseudomonas aeruginosa strain 8; format: functional; method in brief: as §1
# Staphylococcus aureus [25] = assay: Compound tested for the activity against Staphylococcus aureus strain ATCC 28953; format: functional; method in brief: as §1
# Pseudomonas aeruginosa [26] = assay: Compound tested for the antimicrobial activity against Pseudomonas aeruginosa strain 5; format: functional; method in brief: as §1
# Staphylococcus aureus [27] = assay: Compound tested for the activity against Staphylococcus aureus strain 9; format: functional; method in brief: as §1
# Staphylococcus aureus [28] = assay: Compound tested for the activity against Staphylococcus aureus strain 8; format: functional; method in brief: as §1
# [29] = Hemolytic activity towards human erythrocytes is evaluated for magainin 2 at peptide concentration of 100 µg/mL; format: functional; method in brief: as §3
# Pseudomonas aeruginosa [30] = assay: Compound tested for the antimicrobial activity against Pseudomonas aeruginosa strain 11; format: functional; method in brief: as §1
# Staphylococcus aureus [31] = assay: Compound tested for the activity against Staphylococcus aureus strain 6; format: functional; method in brief: as §1
# Pseudomonas aeruginosa [32] = assay: Compound tested for the antimicrobial activity against Pseudomonas aeruginosa strain 9; format: functional; method in brief: as §1
# Pseudomonas aeruginosa [33] = assay: Compound tested for the antimicrobial activity against Pseudomonas aeruginosa strain 4; format: functional; method in brief: as §1
# Staphylococcus aureus [34] = assay: Compound tested for in vitro susceptibility against ATCC strain 29213 of Staphylococcus aureus; format: functional; method in brief: as §1
structure (smiles),measurement,setting,value
CC(C)C[C@H](NC(=O)[C@H](CCCCN)NC(=O)[C@H](CC(C)C)NC(=O)[C@H](Cc1ccccc1)NC(=O)[C@H](CCCCN)NC(=O)[C@H](CCCCN)NC(=O)[C@H](C)NC(=O)[C@H](Cc1ccccc1)NC(=O)[C@H](CCCCN)NC(=O)[C@H](CCCCN)NC(=O)[C@H](Cc1ccccc1)NC(=O)[C@H](CC(C)C)NC(=O)[C@@H](N)CCCCN)C(=O)N[C@@H](Cc1ccccc1)C(=O)N[C@@H](CCCCN)C(=O)N[C@@H](C)C(=O)N[C@@H](Cc1c[nH]c2ccccc12)C(=O)O (H-KLFKKFAKKFLKLFKAW-OH),MIC,Proteus mirabilis,> 100 µg/mL
same,MIC,Pseudomonas aeruginosa [1],25 µg/mL
same,MIC,Pseudomonas aeruginosa [2],3.12 µg/mL
same,MIC,Staphylococcus aureus [3],25 µg/mL
same,MIC,Enterobacter cloacae [4],6.25 µg/mL
same,MIC,Pseudomonas aeruginosa [5],6.25 µg/mL
same,MIC,Klebsiella pneumoniae,12.5 µg/mL
same,MIC,Pseudomonas aeruginosa [6],6.25 µg/mL
same,MIC,Staphylococcus aureus [7],25 µg/mL
same,MIC,Staphylococcus aureus [8],3.12 µg/mL
same,MIC,Escherichia coli,6.25 µg/mL
same,MIC,Staphylococcus aureus [9],25 µg/mL
same,MIC,Pseudomonas aeruginosa [10],12.5 µg/mL
same,MIC,Enterobacter cloacae [11],12.5 µg/mL
same,Hemolysis,[12],5%
same,MIC,Pseudomonas aeruginosa [13],50 µg/mL
same,MIC,Shigella flexneri,3.12 µg/mL
same,MIC,Staphylococcus aureus [14],25 µg/mL
same,MIC,[15],6.25 µg/mL
same,MIC,Staphylococcus aureus [16],50 µg/mL
same,MIC,[17],12.5 µg/mL
same,MIC,Staphylococcus aureus [18],25 µg/mL
same,Hemolysis,[19],40%
same,MIC,Pseudomonas aeruginosa [20],6.25 µg/mL
same,MIC,Pseudomonas aeruginosa [21],12.5 µg/mL
same,MIC,Staphylococcus aureus [22],25 µg/mL
same,Hemolysis,[23],15%
same,MIC,Pseudomonas aeruginosa [24],12.5 µg/mL
same,MIC,Staphylococcus aureus [25],25 µg/mL
same,MIC,Pseudomonas aeruginosa [26],12.5 µg/mL
same,MIC,Staphylococcus aureus [27],50 µg/mL
same,MIC,Staphylococcus aureus [28],25 µg/mL
same,Hemolysis,[29],26%
same,MIC,Pseudomonas aeruginosa [30],25 µg/mL
same,MIC,Staphylococcus aureus [31],25 µg/mL
same,MIC,Pseudomonas aeruginosa [32],> 100 µg/mL
same,MIC,Pseudomonas aeruginosa [33],12.5 µg/mL
CC(C)C[C@H](NC(=O)[C@H](CCCCN)NC(=O)[C@H](CC(C)C)NC(=O)[C@H](Cc1c[nH]c2ccccc12)NC(=O)[C@H](CCCCN)NC(=O)[C@H](CCCCN)NC(=O)[C@H](C)NC(=O)[C@H](Cc1c[nH]c2ccccc12)NC(=O)[C@H](CCCCN)NC(=O)[C@H](CCCCN)NC(=O)[C@H](Cc1c[nH]c2ccccc12)NC(=O)[C@H](CC(C)C)NC(=O)[C@@H](N)CCCCN)C(=O)N[C@@H](Cc1c[nH]c2ccccc12)C(=O)N[C@@H](CCCCN)C(=O)N[C@@H](C)C(=O)N[C@@H](Cc1c[nH]c2ccccc12)C(=O)O (H-KLWKKWAKKWLKLWKAW-OH),MIC,Proteus mirabilis,> 100 µg/mL
same,MIC,Pseudomonas aeruginosa [1],> 100 µg/mL
same,MIC,Pseudomonas aeruginosa [2],3.12 µg/mL
same,MIC,Staphylococcus aureus [3],12.5 µg/mL
same,MIC,Enterobacter cloacae [4],< 0.39 µg/mL
same,MIC,Pseudomonas aeruginosa [5],12.5 µg/mL
same,MIC,Klebsiella pneumoniae,12.5 µg/mL
same,MIC,Pseudomonas aeruginosa [6],12.5 µg/mL
same,MIC,Staphylococcus aureus [7],25 µg/mL
same,MIC,Staphylococcus aureus [8],12.5 µg/mL
same,MIC,Escherichia coli,6.25 µg/mL
same,MIC,Staphylococcus aureus [9],25 µg/mL
same,MIC,Pseudomonas aeruginosa [10],3.12 µg/mL
same,MIC,Enterobacter cloacae [11],25 µg/mL
same,Hemolysis,[12],10%
same,MIC,Pseudomonas aeruginosa [13],25 µg/mL
same,MIC,Shigella flexneri,3.12 µg/mL
same,MIC,Staphylococcus aureus [14],25 µg/mL
same,MIC,[15],3.12 µg/mL
same,MIC,Staphylococcus aureus [16],12.5 µg/mL
same,MIC,[17],12.5 µg/mL
same,MIC,Staphylococcus aureus [18],6.25 µg/mL
same,Hemolysis,[19],55%
same,MIC,Pseudomonas aeruginosa [20],6.25 µg/mL
same,MIC,Pseudomonas aeruginosa [21],3.12 µg/mL
same,MIC,Staphylococcus aureus [34],50 µg/mL
same,MIC,Staphylococcus aureus [22],25 µg/mL
same,Hemolysis,[23],18%
same,MIC,Pseudomonas aeruginosa [24],12.5 µg/mL
same,MIC,Staphylococcus aureus [25],25 µg/mL
same,MIC,Pseudomonas aeruginosa [26],12.5 µg/mL
same,MIC,Staphylococcus aureus [27],25 µg/mL
same,MIC,Staphylococcus aureus [28],25 µg/mL
same,Hemolysis,[29],31%
same,MIC,Pseudomonas aeruginosa [30],> 100 µg/mL
same,MIC,Staphylococcus aureus [31],12.5 µg/mL
same,MIC,Pseudomonas aeruginosa [32],> 100 µg/mL
same,MIC,Pseudomonas aeruginosa [33],12.5 µg/mL
CC(C)C[C@H](NC(=O)[C@H](CCCCN)NC(=O)[C@H](CCCCN)NC(=O)[C@H](Cc1c[nH]c2ccccc12)NC(=O)[C@@H](N)CCCCN)C(=O)N[C@@H](C)C(=O)N[C@@H](CCCCN)C(=O)N[C@@H](CCCCN)C(=O)N[C@@H](Cc1c[nH]c2ccccc12)C(=O)O (H-KWKKLAKKW-OH),MIC,Escherichia coli,25 µg/mL
same,Hemolysis,[12],0%
same,Hemolysis,[19],0%
same,MIC,Pseudomonas aeruginosa [21],12.5 µg/mL
same,MIC,Staphylococcus aureus [34],25 µg/mL
same,Hemolysis,[23],0%
same,Hemolysis,[29],0%

# Reference: ChEMBL document CHEMBL1126653, “Structure-function studies of amphiphilic antibacterial peptides” (1993)
